Measured values gathered from unrelated publications.
Lines come from different studies, so protocols differ.
Target: Serine/threonine-protein kinase 32C (STK32C, Homo sapiens, UniProt Q86UX6)

The inhibition of `CS(=O)(=O)Nc1cccc(-c2csc(NC(=O)CSc3nc4nccnc4c(=O)n3CCc3ccccc3)n2)c1` is reported as -5% (enzyme activity, inhibitor; 10 µM).
For `Cc1nc(C2CCN(C(=O)c3ccc(OC(F)(F)F)cc3N)CC2)c2ncc(N3CCN(C)CC3)cc2n1`, the remaining binding was 100% (cell-free assay, competition with immobilised ligand; 1 µM).
`CCCCNc1ncc2c(-c3ccc(F)cc3)nn(C[C@H]3CC[C@H](N)CC3)c2n1` has an inhibition of 55% (target engagement in cells, inhibitor, chemoproteomics; 20 mM).
For `Nc1ncnc2occ(-c3ccc(NC(=O)Nc4cc(C(F)(F)F)ccc4F)cc3)c12`, the remaining signal was 91% (cell-free assay; 20 µM).
The remaining activity of `CC(C)(O)[C@H]1CC[C@H](Nc2ccc3ncc(-c4cccc(C(F)(F)F)c4)n3n2)CC1` is reported as 83.2% (enzyme activity, inhibitor; 1 µM).
For `O=C(Nc1cnn(-c2csc(C(=O)NC3COC3)c2)c1)Nc1ccccc1Cl`, the remaining activity was 113% (enzyme activity, inhibitor; 5 µM).
`O=C(CSc1nc2nccnc2c(=O)n1CCc1ccccc1)Nc1nccs1` gave an inhibition of -9% (enzyme activity, inhibitor; 10 µM).
`CN(C)C(=O)Cn1cc(-c2nc(C3(c4ccc(-c5cnc(N)nc5)cc4)CC3)no2)cn1` gave a remaining binding of 100% (cell-free assay, competition with immobilised ligand; 1 µM).
With `CN1CC(Oc2cnc(C#N)cc2-c2ccn3nc(NC(=O)C4CC4)cc3c2)C1` the inhibition was -5% (enzyme activity, inhibitor; 1 µM).
`O=C(Nc1cnn(-c2csc(C(=O)NC3COC3)c2)c1)Nc1c(F)cccc1Cl` gave a remaining activity of 90.7% (enzyme activity, inhibitor; 5 µM).
For `Cc1ccc(C(=O)Nc2ccc(CN3CCN(C)CC3)c(C(F)(F)F)c2)cc1C#Cc1cnc2cccnn12`, the remaining activity was 100% (enzyme activity; 23.5 nM).
For `COc1cccc2c(NCc3ccccc3)nc(-n3c(N)nc4ccccc43)nc12`, the inhibition was 13.6% (target engagement in cells, inhibitor, chemoproteomics; 20 mM).
The remaining activity of `COc1cc(Cl)c(C(=O)N[C@@H](CN[C@H]2CC[C@@H](N)CC2)Cc2ccc(C#N)cc2)cc1-c1ccc(CN[C@H](C)c2ccc(C)cc2)o1` is reported as 95% (enzyme activity, inhibitor; 1 µM).
